Results reported in ChEMBL document CHEMBL4028911, “Discovery of a Small-Molecule Bromodomain-Containing Protein 4 (BRD4) Inhibitor That Induces AMP-Activated Protein Kinase-Modulated Autophagy-Associated Cell Death in Breast Cancer” (J Med Chem, 2017).
Active and inactive are the calls of the source. The rule behind the calls is not given here.

How the values were obtained:
[1] = system: MCF7; experiment: Induction of autophagy in human MCF7 cells assessed as cytoplasmic vacuolization at 1.5 uM by electron microscopy; type: functional, cell-based
In short: (§1)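 MCF-7 (1.5 µM) or MDA-MB-231 (3 µM) cells treated for indicated times. Cytoplasmic vacuoles examined by transmission electron microscopy.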

[2] = target: T1, Bromodomain-containing protein 4 (Homo sapiens, UniProt O60885); experiment: Inhibition of BRD4 in human MCF7 cells assessed as increase in ATG13 phosphorylation at ser318 at 1.5 uM up to 36 hrs by Western blot analysis; type: cell-based
In short: (§2)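 MCF-7 (1.5 μM) or MDA-MB-231 (3 μM) cells treated for indicated times. Adherent and floating cells lysed in RIPA with 1 mM PMSF. Equal protein run on 10-15% SDS-PAGE, blotted to PVDF, blocked in milk or BSA, HRP/ECL detection. β-actin loading control.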

[3] = system: MCF7; experiment: Inhibition of BRD4 protein expression in human MCF7 cells at 1.5 uM measured up to 36 hrs by Western blot analysis; type: functional, cell-based; in short: as §2
[4] = target: T1, Bromodomain-containing protein 4; experiment: Inhibition of BRD4 in human MDA-MB-231 cells assessed as downregulation of c-Myc expression at 3 uM measured up to 36 hrs by Western blot analysis; type: cell-based; in short: as §2
[5] = system: MDA-MB-231; experiment: Induction of autophagy in human MDA-MB-231 cells assessed as cytoplasmic vacuolization at 3 uM by electron microscopy; type: functional, cell-based; in short: as §1
[6] = system: MCF7; experiment: Induction of autophagy in human MCF7 cells assessed as upregulation of beclin1 expression at 1.5 uM measured up to 36 hrs by Western blot analysis; type: functional, cell-based
In short: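 MCF-7 (1.5 µM) or MDA-MB-231 (3 µM) cells treated for indicated times. Adherent and floating cells lysed in RIPA with 1 mM PMSF, 4°C for 1 h. Equal protein run on 10-15% SDS-PAGE, transferred to PVDF, blocked with milk or BSA, probed with primary then HRP secondary antibodies, ECL detection; β-actin as loading control.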

[7] = target: T1, Bromodomain-containing protein 4; experiment: Inhibition of BRD4 in human MCF7 cells assessed as downregulation of AKT phosphorylation at thr308 at 1.5 uM measured up to 36 hrs by Western blot analysis; type: cell-based; in short: as §2
[8] = target: T1, Bromodomain-containing protein 4; experiment: Inhibition of BRD4 in human MDA-MB-231 cells assessed as downregulation of AKT phosphorylation at thr308 at 3 uM measured up to 36 hrs by Western blot analysis; type: cell-based; in short: as §2
[9] = system: MCF7; experiment: Induction of autophagy in human MCF7 cells assessed as downregulation of p62/SQSTM1 expression at 1.5 uM in presence of ATG5 siRNA by Western blot analysis; type: functional, cell-based
[10] = target: Bromodomain-containing protein 3 (Homo sapiens, UniProt Q15059); experiment: Inhibition of recombinant human N-terminal GST-tagged BRD3 bromodomain-1 (29 to 145 residues) expressed in Escherichia coli expression system after 120 mins by TR-FRET assay
Bromodomain-containing protein 3, sequence (Q15059 whole entry, the tested form may be a part): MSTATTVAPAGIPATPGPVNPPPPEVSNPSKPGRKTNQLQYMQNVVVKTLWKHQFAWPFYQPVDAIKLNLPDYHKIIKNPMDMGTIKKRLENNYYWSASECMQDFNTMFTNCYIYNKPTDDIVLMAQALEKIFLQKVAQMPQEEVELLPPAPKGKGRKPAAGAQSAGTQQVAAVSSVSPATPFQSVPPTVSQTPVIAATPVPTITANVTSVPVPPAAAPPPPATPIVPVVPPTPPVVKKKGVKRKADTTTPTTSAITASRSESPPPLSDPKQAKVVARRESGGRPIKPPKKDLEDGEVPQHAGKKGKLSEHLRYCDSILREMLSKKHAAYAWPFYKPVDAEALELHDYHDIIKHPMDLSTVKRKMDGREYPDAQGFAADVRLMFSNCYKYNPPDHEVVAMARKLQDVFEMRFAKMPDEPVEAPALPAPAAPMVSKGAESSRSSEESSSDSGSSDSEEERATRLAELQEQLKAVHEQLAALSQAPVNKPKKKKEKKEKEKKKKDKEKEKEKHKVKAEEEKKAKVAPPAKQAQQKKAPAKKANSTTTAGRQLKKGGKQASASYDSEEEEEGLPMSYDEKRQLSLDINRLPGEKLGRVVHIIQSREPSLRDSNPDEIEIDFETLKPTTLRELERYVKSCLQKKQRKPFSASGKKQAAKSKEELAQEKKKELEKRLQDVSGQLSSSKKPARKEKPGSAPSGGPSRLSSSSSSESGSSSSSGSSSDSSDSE
In short: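 TR-FRET bromodomain binding. Recombinant BRD domain, BET ligand and test agent in 20 μl assay buffer with 1% DMSO final. Incubated 120 min at room temperature. Blank lacks BET ligand.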

[11] = system: MCF7; experiment: Antitumor activity against human MCF7 cells xenografted in nude BALB/c mouse assessed as tumor growth inhibition at 25 to 100 mg/kg, ig administered once a day for 24 days measured every 3 days relative to control; type: functional
In short: (§3)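 Female BALB/c nude mice, 6-8 weeks, 20-22 g, injected subcutaneously with 5×10^6 MCF-7 or MDA-MB-231 cells. At 100 mm³ tumor volume (V = L×W²/2), split into four groups: 25, 50 or 100 mg/kg intragastric once daily for 24 or 27 days, or vehicle. Tumor volume and body weight measured every 3 days; tumors excised and weighed at end. MCF-7 n=7, MDA-MB-231 n=6 per group.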

[12] = system: Mus musculus; experiment: Toxicity in BALB/c mouse xenografted with human MCF7 cells assessed as effect on body weight at 25 to 100 mg/kg, ig administered once a day for 24 days measured every 3 days; type: organism-based; settings: in vivo, po
In short: (§4)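 Female BALB/c nude mice (6-8 weeks, 20-22 g) with subcutaneous MCF-7 or MDA-MB-231 xenografts (5×10^6 cells). At 100 mm3, given 25, 50 or 100 mg/kg intragastrically once daily, or vehicle, for 24 or 27 days. Body weight recorded every 3 days. MCF-7 n=7, MDA-MB-231 n=6 per group.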

[13] = system: Mus musculus; experiment: Toxicity in BALB/c mouse xenografted with human MDA-MB-231 cells assessed as effect on body weight at 25 to 100 mg/kg, ig administered once a day for […] measured every 3 days; type: organism-based; settings: in vivo, po; in short: as §4
[14] = system: Mus musculus; experiment: In vivo inhibition of BRD4 expression in BALB/c mouse xenografted with human MDA-MB-231 cells at 100 mg/kg, ig administered once a day for 27 days by Western blot analysis; type: functional, organism-based
In short: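 Tumor tissues excised from MCF-7 or MDA-MB-231 xenograft mice were lysed and analysed by western blot for BRD4, c-Myc, LC3 and cleaved caspase-3.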

[15] = system: MCF7; experiment: Induction of autophagy in human MCF7 cells assessed as induction of autophagic vacuoles at 1.5 uM by MDC-based fluorescence microscopy; type: functional, cell-based
In short: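 MCF-7 cells treated with 1.5 µM for indicated times. Stained with 0.05 mM monodansylcadaverine and autophagic vacuoles observed by fluorescence microscopy.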

[16] = system: MDA-MB-231; experiment: Induction of autophagy in human MDA-MB-231 cells assessed as induction of autophagic vacuoles at 3 uM by MDC-based fluorescence microscopy; type: functional, cell-based
In short: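 MDA-MB-231 cells exposed to 3 μM for indicated times, stained with 0.05 mM monodansylcadaverine, and autophagic vacuoles viewed by fluorescence microscopy.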

[17] = target: T1, Bromodomain-containing protein 4; experiment: Inhibition of BRD4 in human MCF7 cells assessed as reduction in FIP200 protein expression at 1.5 uM up to 36 hrs by Western blot analysis; type: cell-based; in short: as §2
[18] = target: T1, Bromodomain-containing protein 4; experiment: Inhibition of BRD4 in human MDA-MB-231 cells assessed as reduction in FIP200 protein expression at 3 uM up to 36 hrs by Western blot analysis; type: cell-based; in short: as §2
[19] = system: MCF7; experiment: Antitumor activity against human MCF7 cells xenografted in nude BALB/c mouse assessed as reduction in tumor weight at 25 to 100 mg/kg, ig administered once a day for 24 days measured every 3 days relative to control; type: functional, organism-based; in short: as §3

inhibition [2]: Active
inhibition [4]: Active
inhibition [7]: Active
inhibition [8]: Active
IC50 [10]: > 100 µM
inhibition [17]: Active
inhibition [18]: Active
SMILES: Cc1cc(-c2nc3sc4c(c3c(=O)[nH]2)CCN(C)C4)cc(C)c1O
Activity [1]: Active
inhibition [3]: Active
Activity [5]: Active
Activity [6]: Active
Activity [9]: inactive
TGI [11]: 80%
Activity [12]: Non-Toxic
Activity [13]: Non-Toxic
Activity [14]: Active
Activity [15]: Active
Activity [16]: Active
Activity [19]: Active
